Data as given in ChEMBL document CHEMBL2401654, “Synthesis, characterization, and biological assessment of the four stereoisomers of the H(3) receptor antagonist 5-fluoro-2-methyl-N-[2-methyl-4-(2-methyl[1,3']bipyrrolidinyl-1'-yl)phenyl]benzamide” (Bioorg Med Chem Lett, 2013).
≈ marks a conversion by molar mass, not a printed value.

Experiments:
Cytochrome P450 2D6 = Cytochrome P450 2D6 (Homo sapiens, UniProt P10635); test: Inhibition of CYP2D6 (unknown origin); assay type: ADME
Cytochrome P450 2C9 = Cytochrome P450 2C9 (Homo sapiens, UniProt P11712); test: Inhibition of CYP2C9 (unknown origin); assay type: ADME
hERG (KCNH2) [1] = target: T1, hERG (KCNH2) (Homo sapiens, UniProt Q12809); test: Inhibition of human ERG transfected in CHO cells at 1 uM by patch clamp assay relative to control; assay type: cell-based; conditions: CHO cells transfected with human ERG
In short: (§1)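 Whole-cell patch clamp on CHO cells stably transfected with the human ERG gene.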

Histamine H3 receptor [2] = target: Histamine H3 receptor (Homo sapiens, UniProt Q9Y5N1); test: Displacement of [3H]N-alpha-methylhistamine from recombinant human histamine H3 receptor transfected in CHO cell membranes after 1 hr by scintillation counting analysis
In short: (§2)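 Radioligand displacement of [3H]N-α-methylhistamine using membranes from CHO cells stably transfected with recombinant human or rat H3 receptor. Ki is presented as a range of multiple experiments (n ≥ 3).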

[3] = Drug metabolism in mouse liver microsomes at 5 uM after 20 mins; assay type: ADME, Microsome; conditions: read-out: Drug metabolism
In short: (§3)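 Substrate at 5 µM incubated at 37 °C for 20 min with in-house liver microsome preparations (human, mouse or rat). Reported as the percentage of parent compound metabolized.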

[4] = Solubility of the compound in PBS buffer at pH 7.4; assay type: physicochemical
In short: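 Solubility measured in PBS at pH 7.4.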

[5] = target: Voltage-gated inwardly rectifying potassium channel KCNH2 (Homo sapiens, UniProt Q12809); test: Inhibition of human ERG transfected in CHO cells by patch clamp assay; assay type: cell-based; in short: as §1
[6] = Partition coefficient, log P of the compound; assay type: physicochemical; conditions: octanol/water
[7] = Distribution coefficient, log D of the compound; assay type: physicochemical; conditions: octanol/water
[8] = Drug metabolism in human liver microsomes at 5 uM after 20 mins; assay type: ADME, Microsome; conditions: read-out: Drug metabolism; in short: as §3
Cytochrome P450 1A2 = target: T2, Cytochrome P450 1A2 (Homo sapiens, UniProt P05177); test: Inhibition of CYP1A2 (unknown origin); assay type: ADME
T2 sequence (P05177 whole entry): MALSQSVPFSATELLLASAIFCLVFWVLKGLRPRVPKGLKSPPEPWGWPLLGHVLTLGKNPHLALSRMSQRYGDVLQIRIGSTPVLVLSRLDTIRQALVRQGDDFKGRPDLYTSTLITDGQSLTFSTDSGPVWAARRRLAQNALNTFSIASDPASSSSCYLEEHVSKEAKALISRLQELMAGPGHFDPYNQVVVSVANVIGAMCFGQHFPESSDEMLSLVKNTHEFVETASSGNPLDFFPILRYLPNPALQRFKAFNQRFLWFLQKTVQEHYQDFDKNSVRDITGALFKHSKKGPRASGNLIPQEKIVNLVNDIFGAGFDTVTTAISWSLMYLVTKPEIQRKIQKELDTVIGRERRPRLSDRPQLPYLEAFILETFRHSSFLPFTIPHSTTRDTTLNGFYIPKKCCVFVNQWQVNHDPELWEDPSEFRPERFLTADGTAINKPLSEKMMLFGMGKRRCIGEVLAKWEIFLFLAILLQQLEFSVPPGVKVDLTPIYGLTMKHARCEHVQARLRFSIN

Cytochrome P450 2C19 = Cytochrome P450 2C19 (Homo sapiens, UniProt P33261); test: Inhibition of CYP2C19 (unknown origin); assay type: ADME
Salmonella typhimurium = test: Mutagenic activity in Salmonella typhimurium by Ames test; assay type: toxicity, organism-based; conditions: salmonella enterica subsp. enterica serovar typhimurium
Cytochrome P450 2B6 = target: T3, Cytochrome P450 2B6 (Homo sapiens, UniProt P20813); test: Inhibition of CYP2B6 (unknown origin); assay type: ADME
T3 sequence (P20813 whole entry): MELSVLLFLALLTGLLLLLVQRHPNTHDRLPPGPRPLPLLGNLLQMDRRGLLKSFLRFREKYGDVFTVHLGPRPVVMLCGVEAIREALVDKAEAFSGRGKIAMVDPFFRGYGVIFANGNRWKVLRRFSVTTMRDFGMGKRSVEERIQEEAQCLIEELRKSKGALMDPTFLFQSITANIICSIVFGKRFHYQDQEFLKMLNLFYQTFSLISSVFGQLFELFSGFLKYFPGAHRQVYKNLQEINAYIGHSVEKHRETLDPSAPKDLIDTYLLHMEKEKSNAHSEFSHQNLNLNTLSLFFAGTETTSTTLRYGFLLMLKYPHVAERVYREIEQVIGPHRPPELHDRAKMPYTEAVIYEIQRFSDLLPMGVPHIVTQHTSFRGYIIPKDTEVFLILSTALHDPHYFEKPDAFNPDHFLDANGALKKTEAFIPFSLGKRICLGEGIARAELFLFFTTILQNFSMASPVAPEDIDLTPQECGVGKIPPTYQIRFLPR

Cytochrome P450 3A4 = Cytochrome P450 3A4 (Homo sapiens, UniProt P08684); test: Inhibition of CYP3A4 (unknown origin); assay type: ADME
hERG (KCNH2) [9] = target: T1, hERG (KCNH2); test: Inhibition of human ERG transfected in CHO cells at 10 uM by patch clamp assay relative to control; assay type: cell-based; conditions: CHO cells transfected with human ERG; in short: as §1
[10] = Drug metabolism in rat liver microsomes at 5 uM after 20 mins; assay type: ADME, Microsome; conditions: read-out: Drug metabolism; in short: as §3
Histamine H3 receptor [11] = target: Histamine H3 receptor (Rattus norvegicus, UniProt Q9QYN8); test: Displacement of [3H]N-alpha-methylhistamine from recombinant rat histamine H3 receptor transfected in CHO cell membranes after 1 hr by scintillation counting analysis; set-up: species or system Membrane; in short: as §2
[12] = Genotoxicity in micronucleus (unknown origin)

T1 sequence (Q12809 whole entry): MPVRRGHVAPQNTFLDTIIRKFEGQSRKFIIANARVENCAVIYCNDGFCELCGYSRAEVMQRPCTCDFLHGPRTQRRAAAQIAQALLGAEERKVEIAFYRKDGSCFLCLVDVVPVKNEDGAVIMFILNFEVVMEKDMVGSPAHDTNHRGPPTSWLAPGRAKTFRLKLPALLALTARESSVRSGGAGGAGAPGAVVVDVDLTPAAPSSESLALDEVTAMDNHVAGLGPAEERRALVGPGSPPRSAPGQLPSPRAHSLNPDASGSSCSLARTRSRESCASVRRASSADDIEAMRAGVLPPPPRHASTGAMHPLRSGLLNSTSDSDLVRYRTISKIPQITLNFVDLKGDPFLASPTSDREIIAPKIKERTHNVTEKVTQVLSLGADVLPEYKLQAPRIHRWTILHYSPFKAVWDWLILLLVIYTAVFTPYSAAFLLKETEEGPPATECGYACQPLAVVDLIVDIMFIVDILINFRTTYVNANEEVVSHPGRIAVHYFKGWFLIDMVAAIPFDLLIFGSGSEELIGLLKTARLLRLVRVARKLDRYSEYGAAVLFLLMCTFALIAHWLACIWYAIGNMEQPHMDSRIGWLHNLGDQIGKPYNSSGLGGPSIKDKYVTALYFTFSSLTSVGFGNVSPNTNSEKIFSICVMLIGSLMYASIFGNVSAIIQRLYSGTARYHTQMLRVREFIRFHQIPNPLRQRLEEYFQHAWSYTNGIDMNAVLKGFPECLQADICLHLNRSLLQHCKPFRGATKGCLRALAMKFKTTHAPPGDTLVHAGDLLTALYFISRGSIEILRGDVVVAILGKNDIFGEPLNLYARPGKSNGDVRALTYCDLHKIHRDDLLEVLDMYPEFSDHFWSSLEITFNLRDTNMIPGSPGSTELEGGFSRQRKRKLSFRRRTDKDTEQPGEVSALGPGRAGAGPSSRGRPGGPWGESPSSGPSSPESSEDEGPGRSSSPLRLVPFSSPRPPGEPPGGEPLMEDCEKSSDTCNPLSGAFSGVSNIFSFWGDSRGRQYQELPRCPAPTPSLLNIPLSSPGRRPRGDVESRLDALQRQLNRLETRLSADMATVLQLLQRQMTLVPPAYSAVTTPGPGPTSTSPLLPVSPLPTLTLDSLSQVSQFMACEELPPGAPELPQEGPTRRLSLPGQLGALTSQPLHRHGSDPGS
Chain of Histamine H3 receptor (Rattus norvegicus, UniProt Q9QYN8) (Q9QYN8 whole entry): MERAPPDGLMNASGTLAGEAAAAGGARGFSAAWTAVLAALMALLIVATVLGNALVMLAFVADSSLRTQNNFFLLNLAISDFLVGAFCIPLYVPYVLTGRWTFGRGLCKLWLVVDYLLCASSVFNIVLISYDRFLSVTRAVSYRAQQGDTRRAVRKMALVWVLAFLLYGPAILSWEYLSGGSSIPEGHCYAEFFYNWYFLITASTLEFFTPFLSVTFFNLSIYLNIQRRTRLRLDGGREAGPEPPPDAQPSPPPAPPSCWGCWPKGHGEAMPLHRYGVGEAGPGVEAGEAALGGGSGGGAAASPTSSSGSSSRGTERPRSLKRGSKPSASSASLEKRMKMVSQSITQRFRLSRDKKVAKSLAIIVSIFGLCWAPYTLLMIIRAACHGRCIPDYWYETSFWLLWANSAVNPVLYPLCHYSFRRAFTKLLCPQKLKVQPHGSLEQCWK
Chain of Cytochrome P450 2C19 (P33261 whole entry): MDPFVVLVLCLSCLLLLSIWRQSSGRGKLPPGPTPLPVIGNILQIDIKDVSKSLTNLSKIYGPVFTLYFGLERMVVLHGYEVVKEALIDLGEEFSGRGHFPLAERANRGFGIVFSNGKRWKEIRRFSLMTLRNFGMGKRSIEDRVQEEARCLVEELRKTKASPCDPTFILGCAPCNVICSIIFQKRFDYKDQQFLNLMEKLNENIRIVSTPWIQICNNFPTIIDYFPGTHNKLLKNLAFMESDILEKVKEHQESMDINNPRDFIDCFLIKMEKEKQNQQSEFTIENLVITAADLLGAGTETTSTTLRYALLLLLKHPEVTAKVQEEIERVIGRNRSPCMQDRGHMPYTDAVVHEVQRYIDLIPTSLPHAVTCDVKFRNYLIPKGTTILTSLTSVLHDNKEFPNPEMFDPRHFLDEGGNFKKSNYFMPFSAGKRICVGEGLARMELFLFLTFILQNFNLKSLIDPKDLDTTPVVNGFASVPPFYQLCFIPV
Chain of Histamine H3 receptor (Homo sapiens, UniProt Q9Y5N1) (Q9Y5N1 whole entry): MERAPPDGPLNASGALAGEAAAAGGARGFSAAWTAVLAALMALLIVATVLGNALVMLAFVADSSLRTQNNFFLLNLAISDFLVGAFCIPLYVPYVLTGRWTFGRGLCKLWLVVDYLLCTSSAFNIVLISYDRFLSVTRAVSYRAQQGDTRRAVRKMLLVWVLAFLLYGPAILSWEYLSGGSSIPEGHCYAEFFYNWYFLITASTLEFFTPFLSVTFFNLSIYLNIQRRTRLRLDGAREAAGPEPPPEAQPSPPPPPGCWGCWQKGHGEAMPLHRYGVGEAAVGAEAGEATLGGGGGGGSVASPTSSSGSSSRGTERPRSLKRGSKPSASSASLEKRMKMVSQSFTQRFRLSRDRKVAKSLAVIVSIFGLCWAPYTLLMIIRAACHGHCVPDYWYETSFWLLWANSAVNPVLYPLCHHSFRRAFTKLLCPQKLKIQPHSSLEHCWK
Chain of Cytochrome P450 3A4 (P08684 whole entry): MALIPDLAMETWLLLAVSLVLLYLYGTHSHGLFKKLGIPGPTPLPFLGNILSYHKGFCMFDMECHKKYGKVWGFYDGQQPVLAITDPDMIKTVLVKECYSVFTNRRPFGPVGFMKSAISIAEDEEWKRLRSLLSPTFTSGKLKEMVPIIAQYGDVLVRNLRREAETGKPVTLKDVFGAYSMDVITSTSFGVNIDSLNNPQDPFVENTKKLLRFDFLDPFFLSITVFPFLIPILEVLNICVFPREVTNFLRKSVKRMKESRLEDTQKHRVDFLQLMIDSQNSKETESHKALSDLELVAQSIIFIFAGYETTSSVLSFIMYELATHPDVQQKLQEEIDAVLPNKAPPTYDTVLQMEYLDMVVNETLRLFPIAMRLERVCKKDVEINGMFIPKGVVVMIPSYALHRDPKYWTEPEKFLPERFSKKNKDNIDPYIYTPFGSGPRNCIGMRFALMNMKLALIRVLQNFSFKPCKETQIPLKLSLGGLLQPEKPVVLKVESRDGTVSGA
Chain of Cytochrome P450 2C9 (P11712 whole entry): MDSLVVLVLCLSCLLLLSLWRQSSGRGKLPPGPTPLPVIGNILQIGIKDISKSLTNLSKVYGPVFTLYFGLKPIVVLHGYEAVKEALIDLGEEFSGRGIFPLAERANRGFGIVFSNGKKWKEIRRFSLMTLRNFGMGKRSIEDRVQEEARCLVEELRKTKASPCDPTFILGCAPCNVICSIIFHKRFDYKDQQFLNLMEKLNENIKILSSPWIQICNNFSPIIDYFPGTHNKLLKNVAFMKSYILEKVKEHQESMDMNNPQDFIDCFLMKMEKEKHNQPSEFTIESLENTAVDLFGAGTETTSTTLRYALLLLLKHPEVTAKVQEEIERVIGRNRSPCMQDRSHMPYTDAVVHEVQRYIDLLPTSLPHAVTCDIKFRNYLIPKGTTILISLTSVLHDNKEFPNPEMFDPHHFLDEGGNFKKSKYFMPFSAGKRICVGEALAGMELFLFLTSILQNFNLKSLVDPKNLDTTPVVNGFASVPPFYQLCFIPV
Chain of Cytochrome P450 2D6 (P10635 whole entry): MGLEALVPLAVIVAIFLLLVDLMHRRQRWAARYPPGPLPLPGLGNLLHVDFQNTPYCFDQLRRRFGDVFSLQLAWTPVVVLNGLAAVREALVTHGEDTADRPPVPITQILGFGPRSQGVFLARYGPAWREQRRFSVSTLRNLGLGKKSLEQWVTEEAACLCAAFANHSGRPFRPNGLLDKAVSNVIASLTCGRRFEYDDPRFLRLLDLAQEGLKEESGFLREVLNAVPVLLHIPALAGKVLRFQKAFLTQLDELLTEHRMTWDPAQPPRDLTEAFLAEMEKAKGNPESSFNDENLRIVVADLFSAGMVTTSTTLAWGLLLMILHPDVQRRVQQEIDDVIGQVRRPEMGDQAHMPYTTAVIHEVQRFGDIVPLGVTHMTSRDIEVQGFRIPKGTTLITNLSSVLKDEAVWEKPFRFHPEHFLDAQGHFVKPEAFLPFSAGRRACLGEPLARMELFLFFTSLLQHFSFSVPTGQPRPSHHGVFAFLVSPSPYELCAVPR

Cc1cc(N2CC[C@@H](N3CCC[C@@H]3C)C2)ccc1NC(=O)c1cc(F)ccc1C
IC50 (Cytochrome P450 2D6): > 30 µM
IC50 (Cytochrome P450 2C9): > 30 µM
inhibition at 1 µM (hERG (KCNH2) [1]): 38.8%
Ki (Histamine H3 receptor [2]): 0.018 µM
metabolised at 20 min, 5 µM [3]: 20%
solubility [4]: 88.5 µg/mL (≈ 224 µM)
IC50 [5]: 1.8 µM
logP [6]: 3.55
logD [7]: 2.09
metabolised at 20 min, 5 µM [8]: 5%
IC50 (Cytochrome P450 1A2): > 30 µM
IC50 (Cytochrome P450 2C19): > 30 µM
Activity (Salmonella typhimurium): Non-toxic
IC50 (Cytochrome P450 2B6): > 30 µM
IC50 (Cytochrome P450 3A4): > 30 µM
inhibition at 10 µM (hERG (KCNH2) [9]): 88.6%
metabolised at 20 min, 5 µM [10]: 36%
Ki (Histamine H3 receptor [11]): 0.011 µM
Activity [12]: Non-toxic

Cc1cc(N2CC[C@H](N3CCC[C@H]3C)C2)ccc1NC(=O)c1cc(F)ccc1C
IC50 (Cytochrome P450 2D6): > 30 µM
IC50 (Cytochrome P450 2C9): > 30 µM
inhibition at 1 µM (hERG (KCNH2) [1]): 43%
Ki (Histamine H3 receptor [2]): 0.82 µM
metabolised at 20 min, 5 µM [3]: 29%
metabolised at 20 min, 5 µM [8]: 7%
IC50 (Cytochrome P450 1A2): > 30 µM
IC50 (Cytochrome P450 2C19): > 30 µM
Activity (Salmonella typhimurium): Non-toxic
IC50 (Cytochrome P450 2B6): > 30 µM
IC50 (Cytochrome P450 3A4): > 30 µM
inhibition at 10 µM (hERG (KCNH2) [9]): 84.3%
metabolised at 20 min, 5 µM [10]: 60%
Ki (Histamine H3 receptor [11]): 0.093 µM
Activity [12]: Non-toxic
